We go through one compound from ChEMBL document CHEMBL5030534, “Discovery of Novel Anti-Breast-Cancer Inhibitors by Synergistically Antagonizing Microtubule Polymerization and Aryl Hydrocarbon Receptor Expression” (J Med Chem, 2021).

Series [1] concerns MCF7. Kind of series: Induction of apoptosis in human MCF7 cells assessed as viable cells at 2 nM measured after 24 hrs in presence of DMBA by Annexin V-FITC and PI staining based flow cytometry assay (reference value: 96.5%). The conditions noted are these: read-out: Activity. It is filed as functional. On the technique in general: Flow cytometry measures light scatter and fluorescence of single cells or particles in a stream.

Series [2] concerns the target T1, Aryl hydrocarbon receptor (Homo sapiens, UniProt P35869).
T1 sequence (P35869 whole entry): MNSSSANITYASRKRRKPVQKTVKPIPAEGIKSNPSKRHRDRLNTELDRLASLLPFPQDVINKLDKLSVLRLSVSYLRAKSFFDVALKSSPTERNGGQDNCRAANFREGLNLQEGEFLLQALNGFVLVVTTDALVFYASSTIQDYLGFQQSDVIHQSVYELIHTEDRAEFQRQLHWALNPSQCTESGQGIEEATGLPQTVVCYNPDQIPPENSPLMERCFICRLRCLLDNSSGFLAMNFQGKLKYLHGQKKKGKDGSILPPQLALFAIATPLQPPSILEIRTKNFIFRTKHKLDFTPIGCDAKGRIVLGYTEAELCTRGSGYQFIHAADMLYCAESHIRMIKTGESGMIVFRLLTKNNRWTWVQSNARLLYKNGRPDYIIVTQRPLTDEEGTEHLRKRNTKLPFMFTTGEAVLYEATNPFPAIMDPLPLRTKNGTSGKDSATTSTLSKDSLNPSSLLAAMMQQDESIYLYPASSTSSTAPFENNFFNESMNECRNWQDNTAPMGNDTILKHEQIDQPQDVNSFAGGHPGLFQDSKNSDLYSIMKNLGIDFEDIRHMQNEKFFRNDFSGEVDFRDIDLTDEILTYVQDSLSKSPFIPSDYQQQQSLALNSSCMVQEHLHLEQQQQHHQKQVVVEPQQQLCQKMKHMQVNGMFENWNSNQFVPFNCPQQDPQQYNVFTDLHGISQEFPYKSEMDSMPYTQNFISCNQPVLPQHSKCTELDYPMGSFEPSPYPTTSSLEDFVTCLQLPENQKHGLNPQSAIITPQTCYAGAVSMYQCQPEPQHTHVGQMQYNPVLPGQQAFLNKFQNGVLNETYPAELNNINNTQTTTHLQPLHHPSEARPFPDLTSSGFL
The series can be described thus: Inhibition of AhR signalling in human MCF7 cells assessed as reduction in AhR level at 2 nM incubated for 24 hrs in presence of DMBA by Western blot analysis. It is filed as cell-based. The conditions noted are these: mcf7, 24 h, 0.002 µM. The gist of the method: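 MCF-7 treated with DMBA (400 nM), DMBA plus 2 nM, or 2 nM alone. AhR measured by Western blot relative to loading control; n = 3.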
Background: In western blotting, separated proteins are transferred to a membrane and probed.

The subject of series [3] is MCF7. Kind of series: Antitumor activity against human MCF7 cells xenografted in BALB/c nude mouse assessed as increase in apoptotic cells at 1 mg/kg, iv administered every 2 days for 21 days by TUNEL staining based assay. In kind it is functional, organism-based. The conditions noted are these: time 21.0 day. The essentials:
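Same subcutaneous MCF-7 nude-mouse xenografts dosed iv every 2 days for 21 days. Tumors then fixed, paraffin-embedded and sectioned. Apoptotic cells detected by TUNEL fluorescent staining with DNA counterstain; microvessel density measured by anti-CD31 immunohistochemistry.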
For orientation: Xenograft models place foreign cells or tissue in a host animal.

Series [4] relates to MCF7. Kind of series: Inhibition of cell migration in human MCF7 cells at 2 nM incubated for 24 hrs in presence of DMBA by inverted fluorescence microscopic method (reference value: 11.51%). It is filed as functional. Details: scale not given: the % may be the effect or the level left.
The test system of series [5] is MCF7. The series can be described thus: Induction of apoptosis in human MCF7 cells assessed as early apoptotic cells at 2 nM measured after 24 hrs in presence of DMBA by Annexin V-FITC and PI staining based flow cytometry assay (reference value: 1%). In kind it is functional.
The test system of series [6] is MCF7. The series can be described thus: Induction of ROS generation in human MCF7 cells at 2 nM measured after 24 hrs in presence of N-acetylcysteine by DCFH-DA staining based flow cytometric analysis. In kind it is functional. The essentials: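 MCF-7 seeded 4 × 10⁵ per well for 24 h, then DMSO or 0.5, 1, 2 nM for 24 h. Loaded with DCFH-DA for 30 min in the dark, resuspended in serum-free medium, DCF fluorescence measured by flow cytometry. For scavenger condition, 2.5 mM N-acetyl-L-cysteine pretreatment, then 2 nM for 24 h. Three runs.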

Series [7] concerns MCF7. The series can be described thus: Induction of apoptosis in human MCF7 cells assessed as late apoptotic cells at 2 nM measured after 24 hrs in presence of DMBA by Annexin V-FITC and PI staining based flow cytometry assay (reference value: 1.5%). In kind it is functional.
Series [8] has as its system MCF7. The series can be described thus: Induction of apoptosis in human MCF7 cells assessed as increase in cleaved Caspase-3 protein expression at 1 to 4 nM. The conditions noted are these: dose 1-4 nM. It is filed as functional, cell-based. The essentials: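 MCF-7 seeded 4 × 10⁵ per well for 24 h, then DMSO or compound at 1, 2, 4 nM for 24 h. Lysates protein-normalized to 3 mg/mL by BCA, resolved on 4–20% SDS-PAGE and immunoblotted. Bands quantified relative to β-actin (cell-cycle proteins) or GAPDH (apoptosis proteins); n = 3.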

Series [9] relates to MCF7. The series can be described thus: Induction of apoptosis in human MCF7 cells assessed as late apoptotic cells at 2 nM measured after 24 hrs by Annexin V-FITC and PI staining based flow cytometry assay (reference value: 1.5%). It is filed as functional.
A further series has as its system L02. Kind of series: Antiproliferative activity against human L-O2 cells assessed as reduction in cell viability incubated for 48 hrs by MTT assay. The conditions noted are these: L02, 48 h. In kind it is cell-based. The essentials: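 Cells seeded at 5 × 10³ per well, incubated overnight, then exposed to a range of compound concentrations for 48 h. MTT added for 4 h, medium replaced with DMSO, absorbance read at 570 nm. MCF-7, L-O2 grown in DMEM; MCF-10A, MCF-7/ADR in RPMI 1640. Three independent runs.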

A short description of series [10]: Toxicity in BALB/c mouse xenografted with human MCF7 cells assessed as change in body weight at 0.5 to 1 mg/kg, iv administered every 2 days for 21 days. The conditions noted are these: in vivo, 504 h, dose 0.5-1 mg/kg, time 21 day. It is filed as organism-based. The essentials:
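Nude mice given 6 × 10⁶ MCF-7 cells subcutaneously on right flank; after 7 days randomized, eight per group. iv dosing every 2 days at 0.5 or 1 mg/kg; vehicle 10% DMSO/5% Tween 80/85% saline; paclitaxel 10 mg/kg and CA-4 20 mg/kg references. Body weight every 2 days; killed after 21 days; organs fixed, paraffin-sectioned, H&E stained.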

Active and inactive are the calls of the source. The calls are words filed in the database; no cut-off is given here.

What is called IC50 is the concentration that inhibits the measured activity by half.

For `Cc1nc(N(C)c2ccc3c(c2)cc(C)n3C)c2ccccc2n1`, in the series on MCF7 [1], the viability at 0.002 µM worked out at 67.5%. Besides, the “inhibition (INH)” value in series [2] is “Active”. Further, the outcome with MCF7 [3] and with MCF7 [8] was Active. In addition, the Activity was 6.34% in the series on MCF7 [4]; 5% with MCF7 [5]; 24.7% in the series with MCF7 [6]; 22% with MCF7 [7]; 44.7% in the series with MCF7 [9]; “Non-Toxic” in series [10]. The IC50 in the series with L02 is 4.6 nM.
